Laboratory results as given in ChEMBL document CHEMBL3351294, “Discovery of a selective, substrate-competitive inhibitor of the lysine methyltransferase SETD8” (J Med Chem, 2014).
Values belong to the compound of their own block, whether it stands above or below them.

Tests used:
[1] = molecular target: T1, Histone-lysine N-methyltransferase EHMT2 (Homo sapiens, UniProt Q96KQ7); assay: Inhibition of G9a (unknown origin) assessed as incorporation of tritium-labeled methyl group to lysine or arginine residues of peptide substrate by radioactive assay
T1 sequence (Q96KQ7 whole entry): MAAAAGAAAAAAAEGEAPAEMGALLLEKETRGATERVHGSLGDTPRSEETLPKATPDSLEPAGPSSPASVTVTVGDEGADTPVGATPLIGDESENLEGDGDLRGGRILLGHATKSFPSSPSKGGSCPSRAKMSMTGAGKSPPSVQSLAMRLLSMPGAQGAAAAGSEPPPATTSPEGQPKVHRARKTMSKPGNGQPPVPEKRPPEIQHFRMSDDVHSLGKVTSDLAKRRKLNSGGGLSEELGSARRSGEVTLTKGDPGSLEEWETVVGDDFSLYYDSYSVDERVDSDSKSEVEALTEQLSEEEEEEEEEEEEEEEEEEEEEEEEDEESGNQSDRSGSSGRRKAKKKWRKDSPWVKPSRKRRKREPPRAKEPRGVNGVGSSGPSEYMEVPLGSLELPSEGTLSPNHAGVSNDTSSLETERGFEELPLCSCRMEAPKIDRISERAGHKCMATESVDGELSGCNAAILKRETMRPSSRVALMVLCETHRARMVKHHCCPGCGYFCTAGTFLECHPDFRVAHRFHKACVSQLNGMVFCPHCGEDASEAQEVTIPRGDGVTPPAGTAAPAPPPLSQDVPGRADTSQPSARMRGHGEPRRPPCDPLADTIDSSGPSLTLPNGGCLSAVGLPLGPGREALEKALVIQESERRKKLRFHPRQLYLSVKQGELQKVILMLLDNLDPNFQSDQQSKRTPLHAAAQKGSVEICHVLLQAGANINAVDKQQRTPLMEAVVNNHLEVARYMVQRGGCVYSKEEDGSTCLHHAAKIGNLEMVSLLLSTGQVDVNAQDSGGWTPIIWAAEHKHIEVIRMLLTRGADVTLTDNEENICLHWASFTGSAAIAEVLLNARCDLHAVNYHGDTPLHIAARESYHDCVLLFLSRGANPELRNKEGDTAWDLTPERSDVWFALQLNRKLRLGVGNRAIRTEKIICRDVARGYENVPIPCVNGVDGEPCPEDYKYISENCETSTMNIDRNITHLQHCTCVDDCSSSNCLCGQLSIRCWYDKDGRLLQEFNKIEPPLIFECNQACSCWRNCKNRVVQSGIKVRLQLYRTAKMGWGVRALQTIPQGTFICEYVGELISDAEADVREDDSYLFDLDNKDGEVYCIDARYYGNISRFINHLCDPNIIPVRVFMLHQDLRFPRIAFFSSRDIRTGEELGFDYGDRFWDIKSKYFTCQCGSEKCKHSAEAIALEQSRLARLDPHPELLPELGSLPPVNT
Summary of the method: (§1)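 Enzymes (PRMT5 as PRMT5-MEP50 complex, MLL1 as MLL1 complex) in 20 μL reactions with 3H-SAM and substrates near each enzyme's Km; compound at 100 nM to 100 μM. Stopped with 7.5 M guanidine HCl, diluted in 20 mM Tris pH 8.0, incubated 1 h on streptavidin FlashPlate, read as CPM. No-compound CPM was 100% activity; no-enzyme CPM was 0% background.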

[2] = molecular target: Histone-lysine N-methyltransferase KMT5B (Homo sapiens, UniProt Q4FZB7); assay: Inhibition of SUV420H1 (unknown origin) assessed as incorporation of tritium-labeled methyl group to lysine or arginine residues of peptide substrate by radioactive assay; summary of the method: as §1
[3] = molecular target: Histone-lysine N-methyltransferase 2A (Homo sapiens, UniProt Q03164); assay: Inhibition of MLL1 (unknown origin) assessed as incorporation of tritium-labeled methyl group to lysine or arginine residues of peptide substrate by radioactive assay; summary of the method: as §1
[4] = molecular target: N-lysine methyltransferase SMYD2 (Homo sapiens, UniProt Q9NRG4); assay: Inhibition of SMYD2 (unknown origin) assessed as incorporation of tritium-labeled methyl group to lysine or arginine residues of peptide substrate by radioactive assay; summary of the method: as §1
[5] = molecular target: T2, Histone-lysine N-methyltransferase SETD7 (Homo sapiens, UniProt Q8WTS6); assay: Inhibition of SETD7 (unknown origin) assessed as incorporation of tritium-labeled methyl group to lysine or arginine residues of peptide substrate by radioactive assay; summary of the method: as §1
T2 sequence (Q8WTS6 whole entry): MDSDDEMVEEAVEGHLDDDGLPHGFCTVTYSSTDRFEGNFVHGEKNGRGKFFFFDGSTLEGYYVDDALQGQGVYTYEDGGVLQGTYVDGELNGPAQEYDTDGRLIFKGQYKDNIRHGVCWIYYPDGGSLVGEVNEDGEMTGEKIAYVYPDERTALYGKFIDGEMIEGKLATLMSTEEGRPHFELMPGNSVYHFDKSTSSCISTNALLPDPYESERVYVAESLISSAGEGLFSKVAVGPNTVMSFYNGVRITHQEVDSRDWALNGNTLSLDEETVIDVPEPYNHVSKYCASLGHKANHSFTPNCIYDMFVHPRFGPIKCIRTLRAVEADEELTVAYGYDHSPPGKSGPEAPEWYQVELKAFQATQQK

[6] = molecular target: Histone-lysine N-methyltransferase, H3 lysine-79 specific (Homo sapiens, UniProt Q8TEK3); assay: Inhibition of DOT1L (unknown origin) by filter-based assay
Summary of the method: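 Filter-format tritium assay: 20 μL reaction with 3H-SAM and substrates near Km, compound at 100 nM to 100 μM, incubated 1 h at room temperature. Precipitated with 10% TCA on filter plates, washed twice with 10% TCA and once with ethanol, scintillant added, CPM counted. No-compound CPM was 100% activity; no-enzyme CPM was 0%.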

[7] = molecular target: Histone-lysine N-methyltransferase SUV39H2 (Homo sapiens, UniProt Q9H5I1); assay: Inhibition of SUV39H2 (unknown origin) assessed as incorporation of tritium-labeled methyl group to lysine or arginine residues of peptide substrate by radioactive assay; summary of the method: as §1
[8] = molecular target: Protein arginine N-methyltransferase 1 (Homo sapiens, UniProt Q99873); assay: Inhibition of PRMT1 (unknown origin) assessed as incorporation of tritium-labeled methyl group to lysine or arginine residues of peptide substrate by radioactive assay; summary of the method: as §1
[9] = molecular target: T3, Histone-lysine N-methyltransferase EHMT1 (Homo sapiens, UniProt Q9H9B1); assay: Inhibition of GLP (unknown origin) assessed as incorporation of tritium-labeled methyl group to lysine or arginine residues of peptide substrate by radioactive assay; summary of the method: as §1
T3 sequence (Q9H9B1 whole entry): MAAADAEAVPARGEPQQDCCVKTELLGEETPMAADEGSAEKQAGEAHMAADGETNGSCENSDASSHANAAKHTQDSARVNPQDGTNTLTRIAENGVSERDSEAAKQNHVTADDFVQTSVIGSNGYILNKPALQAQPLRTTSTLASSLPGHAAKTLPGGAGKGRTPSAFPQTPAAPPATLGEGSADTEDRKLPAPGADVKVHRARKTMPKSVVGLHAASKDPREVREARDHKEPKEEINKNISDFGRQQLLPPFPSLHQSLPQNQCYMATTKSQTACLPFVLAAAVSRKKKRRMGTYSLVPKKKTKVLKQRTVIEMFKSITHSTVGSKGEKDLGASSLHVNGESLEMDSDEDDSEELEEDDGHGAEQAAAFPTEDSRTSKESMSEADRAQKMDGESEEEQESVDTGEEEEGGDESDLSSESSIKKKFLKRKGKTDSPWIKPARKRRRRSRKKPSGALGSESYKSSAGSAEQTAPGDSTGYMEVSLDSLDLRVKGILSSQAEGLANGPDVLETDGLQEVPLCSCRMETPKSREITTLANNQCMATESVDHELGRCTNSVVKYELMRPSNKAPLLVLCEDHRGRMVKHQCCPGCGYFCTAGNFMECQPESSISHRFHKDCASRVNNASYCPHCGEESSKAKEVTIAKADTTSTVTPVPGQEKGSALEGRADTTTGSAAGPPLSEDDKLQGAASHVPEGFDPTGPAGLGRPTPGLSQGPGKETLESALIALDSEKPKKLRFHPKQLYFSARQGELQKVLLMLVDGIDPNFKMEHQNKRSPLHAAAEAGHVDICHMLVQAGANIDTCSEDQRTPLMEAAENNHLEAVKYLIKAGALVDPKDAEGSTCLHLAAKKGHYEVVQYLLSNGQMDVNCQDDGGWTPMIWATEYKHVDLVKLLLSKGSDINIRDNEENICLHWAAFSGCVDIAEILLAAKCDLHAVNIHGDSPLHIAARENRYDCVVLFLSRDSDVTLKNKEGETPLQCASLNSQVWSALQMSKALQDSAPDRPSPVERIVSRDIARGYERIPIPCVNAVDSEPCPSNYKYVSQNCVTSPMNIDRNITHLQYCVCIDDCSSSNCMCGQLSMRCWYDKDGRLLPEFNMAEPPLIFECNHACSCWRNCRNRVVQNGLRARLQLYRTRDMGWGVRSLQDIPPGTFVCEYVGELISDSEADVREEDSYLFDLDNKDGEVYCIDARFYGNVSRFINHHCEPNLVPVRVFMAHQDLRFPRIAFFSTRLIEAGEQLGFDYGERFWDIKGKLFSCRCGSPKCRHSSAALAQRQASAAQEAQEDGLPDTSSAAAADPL

[10] = molecular target: Histone-lysine N-methyltransferase SETDB1 (Homo sapiens, UniProt Q15047); assay: Inhibition of SETDB1 (unknown origin) assessed as incorporation of tritium-labeled methyl group to lysine or arginine residues of peptide substrate by radioactive assay; summary of the method: as §1
[11] = molecular target: Histone-lysine N-methyltransferase KMT5C (Homo sapiens, UniProt Q86Y97); assay: Inhibition of SUV420H2 (unknown origin) assessed as incorporation of tritium-labeled methyl group to lysine or arginine residues of peptide substrate by radioactive assay; summary of the method: as §1
[12] = molecular target: Protein arginine N-methyltransferase 5 (Homo sapiens, UniProt O14744); assay: Inhibition of PRMT5 (unknown origin) assessed as incorporation of tritium-labeled methyl group to lysine or arginine residues of peptide substrate by radioactive assay; summary of the method: as §1
[13] = molecular target: Protein arginine N-methyltransferase 3 (Homo sapiens, UniProt O60678); assay: Inhibition of PRMT3 (unknown origin) assessed as incorporation of tritium-labeled methyl group to lysine or arginine residues of peptide substrate by radioactive assay; summary of the method: as §1
[14] = molecular target: DNA (cytosine-5)-methyltransferase 1 (Homo sapiens, UniProt P26358); assay: Inhibition of DNMT1 (unknown origin) assessed as using dsDNA substrate by radioactive assay
[15] = molecular target: T4, N-lysine methyltransferase KMT5A (Homo sapiens, UniProt Q9NQR1)
T4 sequence (Q9NQR1 whole entry): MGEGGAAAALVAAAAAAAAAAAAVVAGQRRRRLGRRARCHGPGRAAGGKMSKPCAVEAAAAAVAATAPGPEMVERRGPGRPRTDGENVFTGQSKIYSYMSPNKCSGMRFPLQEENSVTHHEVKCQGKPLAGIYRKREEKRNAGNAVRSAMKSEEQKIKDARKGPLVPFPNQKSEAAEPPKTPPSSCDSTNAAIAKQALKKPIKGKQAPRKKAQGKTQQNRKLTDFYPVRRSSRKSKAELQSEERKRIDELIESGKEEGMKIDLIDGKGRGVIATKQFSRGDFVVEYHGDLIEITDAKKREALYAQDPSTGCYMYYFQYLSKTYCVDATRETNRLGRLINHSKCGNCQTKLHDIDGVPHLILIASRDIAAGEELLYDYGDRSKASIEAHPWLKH

[16] = molecular target: T4, N-lysine methyltransferase KMT5A; remark: listed apart in the source

Chain of Histone-lysine N-methyltransferase 2A (Q03164 1-2718 limits assumed): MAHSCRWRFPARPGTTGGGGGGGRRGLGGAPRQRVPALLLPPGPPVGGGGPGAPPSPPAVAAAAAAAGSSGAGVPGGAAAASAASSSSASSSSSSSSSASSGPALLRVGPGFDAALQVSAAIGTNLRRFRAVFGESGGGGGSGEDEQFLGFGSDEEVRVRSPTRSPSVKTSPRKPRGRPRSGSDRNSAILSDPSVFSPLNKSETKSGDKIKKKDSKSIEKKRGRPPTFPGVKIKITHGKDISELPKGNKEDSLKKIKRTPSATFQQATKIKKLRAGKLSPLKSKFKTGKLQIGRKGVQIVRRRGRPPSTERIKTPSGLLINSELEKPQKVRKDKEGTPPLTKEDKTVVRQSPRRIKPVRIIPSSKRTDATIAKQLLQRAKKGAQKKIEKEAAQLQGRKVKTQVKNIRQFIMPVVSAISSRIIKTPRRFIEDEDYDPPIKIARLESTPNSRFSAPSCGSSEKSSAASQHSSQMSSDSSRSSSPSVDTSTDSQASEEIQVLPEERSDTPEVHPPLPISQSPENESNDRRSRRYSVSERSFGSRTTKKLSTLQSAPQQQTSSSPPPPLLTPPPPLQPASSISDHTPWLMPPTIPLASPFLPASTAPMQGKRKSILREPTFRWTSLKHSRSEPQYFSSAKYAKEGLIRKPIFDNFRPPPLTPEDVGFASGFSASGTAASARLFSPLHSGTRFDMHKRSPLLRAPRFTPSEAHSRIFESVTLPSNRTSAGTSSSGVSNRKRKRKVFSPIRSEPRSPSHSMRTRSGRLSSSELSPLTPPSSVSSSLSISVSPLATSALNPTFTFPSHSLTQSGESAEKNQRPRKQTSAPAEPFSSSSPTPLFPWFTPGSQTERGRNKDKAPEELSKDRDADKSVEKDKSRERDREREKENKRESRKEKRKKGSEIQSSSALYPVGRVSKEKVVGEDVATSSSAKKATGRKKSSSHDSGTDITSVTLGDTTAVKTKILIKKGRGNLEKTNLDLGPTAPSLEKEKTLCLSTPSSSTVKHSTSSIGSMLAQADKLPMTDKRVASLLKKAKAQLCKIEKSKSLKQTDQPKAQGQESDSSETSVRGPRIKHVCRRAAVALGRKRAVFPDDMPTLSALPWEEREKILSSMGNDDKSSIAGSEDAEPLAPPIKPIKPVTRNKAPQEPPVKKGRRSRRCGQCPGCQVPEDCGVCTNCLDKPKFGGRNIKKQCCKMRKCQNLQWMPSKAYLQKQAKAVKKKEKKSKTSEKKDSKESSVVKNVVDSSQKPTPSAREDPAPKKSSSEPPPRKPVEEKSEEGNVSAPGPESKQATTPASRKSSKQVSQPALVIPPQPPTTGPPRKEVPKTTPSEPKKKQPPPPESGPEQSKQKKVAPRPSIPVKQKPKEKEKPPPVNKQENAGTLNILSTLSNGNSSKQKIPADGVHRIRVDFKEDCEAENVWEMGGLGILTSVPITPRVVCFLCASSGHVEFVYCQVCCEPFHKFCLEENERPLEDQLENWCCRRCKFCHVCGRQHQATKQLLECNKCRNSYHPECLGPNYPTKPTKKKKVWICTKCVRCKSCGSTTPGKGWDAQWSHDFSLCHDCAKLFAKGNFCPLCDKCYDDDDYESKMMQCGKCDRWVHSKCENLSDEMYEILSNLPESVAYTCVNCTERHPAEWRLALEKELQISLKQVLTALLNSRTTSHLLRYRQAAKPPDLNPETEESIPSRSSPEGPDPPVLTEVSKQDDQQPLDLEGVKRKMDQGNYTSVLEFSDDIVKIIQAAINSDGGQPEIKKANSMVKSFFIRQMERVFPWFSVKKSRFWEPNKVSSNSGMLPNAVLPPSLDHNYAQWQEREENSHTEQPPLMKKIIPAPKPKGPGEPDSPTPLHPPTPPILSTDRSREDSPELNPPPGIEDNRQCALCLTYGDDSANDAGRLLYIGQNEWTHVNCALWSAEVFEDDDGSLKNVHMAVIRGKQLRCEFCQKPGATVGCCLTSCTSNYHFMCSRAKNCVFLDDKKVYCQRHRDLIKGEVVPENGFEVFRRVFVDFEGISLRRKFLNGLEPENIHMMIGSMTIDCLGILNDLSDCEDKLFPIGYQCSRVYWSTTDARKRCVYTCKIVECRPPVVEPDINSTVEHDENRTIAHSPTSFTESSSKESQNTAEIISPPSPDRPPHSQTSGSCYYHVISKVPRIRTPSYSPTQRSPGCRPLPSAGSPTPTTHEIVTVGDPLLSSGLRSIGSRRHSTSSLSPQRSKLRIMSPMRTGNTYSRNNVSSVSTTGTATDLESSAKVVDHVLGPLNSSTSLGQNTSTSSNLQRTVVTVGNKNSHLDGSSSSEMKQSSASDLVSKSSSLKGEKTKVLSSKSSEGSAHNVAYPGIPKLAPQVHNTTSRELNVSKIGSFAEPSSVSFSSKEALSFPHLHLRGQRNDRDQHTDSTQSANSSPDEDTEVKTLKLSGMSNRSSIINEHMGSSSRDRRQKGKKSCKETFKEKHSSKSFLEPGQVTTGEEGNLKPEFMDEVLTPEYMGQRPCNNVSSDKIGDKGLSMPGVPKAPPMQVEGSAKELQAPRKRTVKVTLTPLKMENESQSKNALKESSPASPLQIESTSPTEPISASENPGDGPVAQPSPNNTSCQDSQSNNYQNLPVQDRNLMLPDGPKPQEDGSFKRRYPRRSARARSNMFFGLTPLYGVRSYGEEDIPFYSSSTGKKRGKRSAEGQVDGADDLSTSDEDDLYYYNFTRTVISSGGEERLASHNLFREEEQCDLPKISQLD
Chain of Histone-lysine N-methyltransferase 2A (Q03164 2719-3969 limits assumed): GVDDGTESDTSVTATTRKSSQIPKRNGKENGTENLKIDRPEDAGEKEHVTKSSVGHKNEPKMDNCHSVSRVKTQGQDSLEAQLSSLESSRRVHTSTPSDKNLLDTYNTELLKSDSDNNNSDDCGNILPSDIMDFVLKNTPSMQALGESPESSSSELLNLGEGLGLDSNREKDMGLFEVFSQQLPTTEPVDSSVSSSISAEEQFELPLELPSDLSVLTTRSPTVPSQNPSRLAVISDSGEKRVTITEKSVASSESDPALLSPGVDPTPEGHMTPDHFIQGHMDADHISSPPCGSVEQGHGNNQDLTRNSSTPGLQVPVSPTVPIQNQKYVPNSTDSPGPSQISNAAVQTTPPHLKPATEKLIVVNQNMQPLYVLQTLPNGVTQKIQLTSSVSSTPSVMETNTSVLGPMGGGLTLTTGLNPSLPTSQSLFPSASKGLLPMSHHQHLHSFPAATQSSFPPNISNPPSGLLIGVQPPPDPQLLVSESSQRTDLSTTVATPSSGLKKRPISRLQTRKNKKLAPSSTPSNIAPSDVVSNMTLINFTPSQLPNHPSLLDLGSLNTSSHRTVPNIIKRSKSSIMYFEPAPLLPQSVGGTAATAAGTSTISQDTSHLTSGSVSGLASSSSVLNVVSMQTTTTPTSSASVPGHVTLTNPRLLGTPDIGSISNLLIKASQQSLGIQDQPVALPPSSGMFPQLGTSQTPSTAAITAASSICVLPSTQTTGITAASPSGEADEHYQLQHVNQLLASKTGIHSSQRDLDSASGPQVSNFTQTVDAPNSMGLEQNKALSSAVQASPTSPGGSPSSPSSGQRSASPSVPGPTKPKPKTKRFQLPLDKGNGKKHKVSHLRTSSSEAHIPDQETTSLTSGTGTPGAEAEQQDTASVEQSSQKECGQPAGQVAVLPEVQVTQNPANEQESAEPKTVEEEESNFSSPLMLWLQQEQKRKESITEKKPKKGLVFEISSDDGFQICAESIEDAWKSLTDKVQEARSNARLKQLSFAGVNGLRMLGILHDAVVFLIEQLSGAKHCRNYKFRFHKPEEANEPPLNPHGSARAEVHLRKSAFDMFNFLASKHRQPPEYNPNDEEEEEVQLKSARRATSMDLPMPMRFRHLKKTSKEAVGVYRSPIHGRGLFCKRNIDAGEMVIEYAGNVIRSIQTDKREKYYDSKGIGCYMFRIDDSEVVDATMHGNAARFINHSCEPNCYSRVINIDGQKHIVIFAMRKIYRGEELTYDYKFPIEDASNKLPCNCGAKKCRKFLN
Chain of N-lysine methyltransferase SMYD2 (Q9NRG4 whole entry): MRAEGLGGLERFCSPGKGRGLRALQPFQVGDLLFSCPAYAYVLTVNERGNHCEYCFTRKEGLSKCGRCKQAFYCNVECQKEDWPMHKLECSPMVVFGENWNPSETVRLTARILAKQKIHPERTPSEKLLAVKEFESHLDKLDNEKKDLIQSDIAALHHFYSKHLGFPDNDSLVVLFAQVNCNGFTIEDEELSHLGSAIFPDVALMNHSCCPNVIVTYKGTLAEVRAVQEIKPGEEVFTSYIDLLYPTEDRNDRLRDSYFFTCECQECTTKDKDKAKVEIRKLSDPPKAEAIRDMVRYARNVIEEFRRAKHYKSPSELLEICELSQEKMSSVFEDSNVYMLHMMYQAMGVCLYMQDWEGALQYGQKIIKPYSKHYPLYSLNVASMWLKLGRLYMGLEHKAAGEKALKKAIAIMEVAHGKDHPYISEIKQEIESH
Chain of Protein arginine N-methyltransferase 5 (O14744 whole entry): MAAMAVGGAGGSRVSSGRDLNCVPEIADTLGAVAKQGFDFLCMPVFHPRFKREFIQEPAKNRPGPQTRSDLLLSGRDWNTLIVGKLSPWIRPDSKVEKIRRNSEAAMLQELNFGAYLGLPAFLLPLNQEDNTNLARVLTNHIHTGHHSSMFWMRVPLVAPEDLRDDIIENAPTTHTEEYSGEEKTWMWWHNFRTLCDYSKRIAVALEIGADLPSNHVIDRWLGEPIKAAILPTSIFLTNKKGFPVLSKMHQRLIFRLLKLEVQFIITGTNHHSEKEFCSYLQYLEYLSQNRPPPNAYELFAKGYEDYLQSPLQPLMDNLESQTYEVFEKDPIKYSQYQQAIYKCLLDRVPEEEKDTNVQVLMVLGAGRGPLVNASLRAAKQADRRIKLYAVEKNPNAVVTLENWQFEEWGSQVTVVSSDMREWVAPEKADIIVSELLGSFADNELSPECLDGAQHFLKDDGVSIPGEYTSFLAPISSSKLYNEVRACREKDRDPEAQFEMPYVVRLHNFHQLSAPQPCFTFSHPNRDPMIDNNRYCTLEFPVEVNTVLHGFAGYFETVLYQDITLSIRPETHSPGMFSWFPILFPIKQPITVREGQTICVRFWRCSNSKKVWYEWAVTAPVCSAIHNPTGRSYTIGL

IC50 [1]: > 100 µM | IC50 [2]: > 100 µM | IC50 [3]: > 100 µM | IC50 [4]: > 100 µM | IC50 [5]: > 100 µM | IC50 [6]: > 100 µM | IC50 [7]: > 100 µM | IC50 [8]: > 100 µM | IC50 [9]: > 100 µM | IC50 [10]: > 100 µM | IC50 [11]: > 100 µM | IC50 [12]: > 100 µM | IC50 [13]: > 100 µM | IC50 [14]: > 100 µM
Structure (SMILES): COc1cc2nc(N3CCCC3)nc(NCCCCCN3CCCC3)c2cc1OC

IC50 [15]: Not Active | IC50 [16]: > 250 µM
Structure (SMILES): COc1cc2nc(N3CCCC3)nc(N(C)CCCCCN3CCCC3)c2cc1OC

IC50 [16]: > 250 µM
Structure (SMILES): COc1cc2nc(NC3CCCC3)nc(NCCCCCN3CCCC3)c2cc1OC

IC50 [16]: > 250 µM
Structure (SMILES): COc1cc2nc(NC3CCCCC3)nc(NCCCCCN3CCCC3)c2cc1OC
